These results are taken from ChEMBL document CHEMBL6153064, “Structure-based discovery of novel diarylpyrimidines as potent and selective Non-Nucleoside reverse transcriptase inhibitors: From CH(CN)-Biphenyl-Diarylpyrimidines to CNNH2-Biphenyl-Diarylpyrimidines” (Eur J Med Chem, 2025).

The subject of data set [1] is Human immunodeficiency virus 1. Kind of data set: Antiviral activity against wild type HIV-1 IIIB infected in human MT4 cells […]. Type of data set: functional, organism-based. The following applies: Human immunodeficiency virus 1, IIIB.
Data set [2] is described as follows: Selectivity index, ratio of CC50 for cytotoxicity against human MT4 cells to EC50 for antiviral activity against wild type HIV-1 IIIB infected in human MT4 cells. Type of data set: toxicity, cell-based. The following applies: read-out: Ratio CC50/EC50. Put shortly:
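Selectivity index calculated as CC50/EC50 ratio, both values from MTT viability readout in MT-4 cells, antiviral arm using wild-type HIV-1 IIIB.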

A short description of data set [3]: Cytotoxicity against human MT4 cells by MTT assay. The format is toxicity, cell-based. In general terms: Tetrazolium dyes change colour on reduction, which living cells bring about.
Data set [4] concerns Human immunodeficiency virus 1. Put plainly: Antiviral activity against HIV-1 harboring Y181C mutant infected in human MT4 cells […]. The format is functional, organism-based. The settings on record: Human immunodeficiency virus 1, MT4.
Data set [5] relates to Human immunodeficiency virus 1. Put plainly: Antiviral activity against HIV-1 harboring K103N mutant infected in human MT4 cells […]. The format is functional, organism-based. The settings on record: Human immunodeficiency virus 1, MT4.
In data set [6] the test system is Human immunodeficiency virus 1. Kind of data set: Antiviral activity against HIV-1 harboring L100I mutant infected in human MT4 cells […]. The format is functional, organism-based. The settings on record: Human immunodeficiency virus 1, MT4.
The test system of data set [7] is Human immunodeficiency virus 1. Kind of data set: Antiviral activity against HIV-1 harboring E138K mutant infected in human MT4 cells […]. Type of data set: functional, organism-based. The settings on record: Human immunodeficiency virus 1, MT4.
Data set [8] concerns Human immunodeficiency virus 1. Kind of data set: Antiviral activity against HIV-1 harboring Y188L mutant infected in human MT4 cells assessed as inhibition of virus-induced cytopathic effect by MTT assay. The following applies: Human immunodeficiency virus 1, MT4.

The term EC50 denotes the concentration needed to bring the measured effect to its halfway point. The term CC50 denotes the concentration that lowers cell viability or growth by half. High values mean better tolerance by the cells, low ones harm at low concentration. As to `N#Cc1ccc(Nc2nccc(C(NCCCO)c3ccc(-c4ccc(C#N)cc4)cc3Cl)n2)cc1` (centres undefined), the 50% effective concentration (EC50) in data set [1] came out at 67 nM. Moreover, the selectivity ratio in data set [2] is 345. Besides, the midpoint of cytotoxicity in data set [3], the CC50, lay at 23000 nM.

In turn, `N#Cc1ccc(Nc2nccc(C(NCCF)c3ccc(-c4ccc(C#N)cc4)cc3Cl)n2)cc1` (centres undefined) registered an EC50 in data set [1] of 77 nM. Besides, in data set [2], the selectivity ratio is more than 3370. Further, the cytotoxic concentration (CC50) in data set [3] was more than 259000 nM.

In the case of `O=C1Nc2ccc(Cl)cc2[C@@](C#CC2CC2)(C(F)(F)F)O1` [EFAVIRENZ], the concentration giving a half-maximal response (EC50) in data set [4] worked out at 8 nM. For the same compound, the half-maximal cytotoxic concentration (CC50) in data set [3] was more than 6300 nM.

The compound `N#Cc1ccc(Nc2nccc(C(NCCCl)c3ccc(-c4ccc(C#N)cc4)cc3Cl)n2)cc1` (centres undefined) yielded an EC50 in data set [1] of 42 nM. In addition, the selectivity ratio in data set [2] came to 5890. The compound further returned a CC50 in data set [3] of 243000 nM.

With `CC(C)NC(c1ccnc(Nc2ccc(C#N)cc2)n1)c1ccc(-c2ccc(C#N)cc2)cc1Cl` (centres undefined), the concentration for a half-maximal effect (EC50) in data set [1] stood at 230 nM. Moreover, the selectivity ratio in data set [2] was determined as 130. In data set [3], this compound came in with a cytotoxic concentration (CC50) of 30000 nM.

In turn, `CCCNC(c1ccnc(Nc2ccc(C#N)cc2)n1)c1ccc(-c2ccc(C#N)cc2)cc1C(F)(F)F` (centres undefined) displayed an EC50 in data set [1] of 1010 nM. For the same compound, the selectivity ratio in data set [2] came to 87. In data set [3], the half-maximal cytotoxic concentration (CC50) was 90000 nM.

As for `CCNC(c1ccnc(Nc2ccc(C#N)cc2)n1)c1ccc(-c2ccc(C#N)cc2)cc1F` (centres undefined), it took 357 nM to reach a half-maximal effect in data set [1] (EC50). Besides, in data set [2], the selectivity ratio was found to be 87. The half-maximal cytotoxic concentration (CC50) in data set [3] was 31000 nM.

On to `N#CCCNC(c1ccnc(Nc2ccc(C#N)cc2)n1)c1ccc(-c2ccc(C#N)cc2)cc1Cl` (centres undefined), for which, in data set [1], the concentration for a half-maximal effect (EC50) stood at 71 nM. Besides, the selectivity ratio in data set [2] was more than 3600. The compound further came in with a CC50 in data set [3] of more than 255000 nM.

In data set [1], `CCNC(c1ccnc(Nc2ccc(C#N)cc2)n1)c1ccc(-c2ccc(C#N)cc2)cc1C` (centres undefined) had an EC50 of 63 nM. Further, the selectivity ratio in data set [2] came to 188. In addition, the CC50 in data set [3] came to 12000 nM.

`CCNC(c1ccnc(Nc2ccc(C#N)cc2)n1)c1ccc(-c2ccc(C#N)cc2)cc1OC(F)(F)F` (centres undefined) gave an EC50 in data set [1] of 505 nM. Moreover, the selectivity ratio in data set [2] was 43. The compound also yielded a half-maximal cytotoxic concentration (CC50) in data set [3] of 21000 nM.

On to `N#Cc1ccc(Nc2nccc(C(NC3CC3)c3ccc(-c4ccc(C#N)cc4)cc3Cl)n2)cc1` (centres undefined), for which a half-maximal effect in data set [1] (EC50) was put at 147 nM. Also, the selectivity ratio in data set [2] is more than 1800. The compound further yielded a CC50 in data set [3] of more than 262000 nM.

With `N#Cc1ccc(Nc2nccc(C(NCC(F)(F)F)c3ccc(-c4ccc(C#N)cc4)cc3Cl)n2)cc1` (centres undefined), the EC50 in data set [1] amounted to 231 nM. The selectivity ratio in data set [2] is more than 1070. The same compound showed a CC50 in data set [3] of more than 241000 nM.

`CCCNC(c1ccnc(Nc2ccc(C#N)cc2)n1)c1ccc(-c2ccc(C#N)cc2)cc1F` (centres undefined) gave a concentration for a half-maximal effect (EC50) in data set [1] of 259 nM. For the same compound, the selectivity ratio in data set [2] was more than 1060. Also, in data set [3], the CC50 was more than 270000 nM.

Regarding `N#Cc1ccc(Nc2nccc(C(C#N)c3ccc(-c4ccc(C#N)cc4)cc3F)n2)cc1` (centres undefined), the concentration for a half-maximal effect (EC50) is 900 nM in data set [5]; 1210 nM in data set [6]; 170 nM in data set [7]; 870 nM in data set [4]; 9810 nM in data set [8]. Further, in data set [2], the selectivity ratio turned out to be 1360. The compound further gave a CC50 in data set [3] of 36000 nM.

Turning to `CCNC(c1ccnc(Nc2ccc(C#N)cc2)n1)c1ccc(-c2ccc(C#N)cc2)cc1Cl` (centres undefined), in data set [1], the midpoint of the response, the EC50, lay at 99 nM. Besides, the selectivity ratio in data set [2] was 187. The compound also returned a CC50 in data set [3] of 19000 nM.

As for `CC(C)NC(c1ccnc(Nc2ccc(C#N)cc2)n1)c1ccc(-c2ccc(C#N)cc2)cc1OC(F)(F)F` (centres undefined), a half-maximal effect in data set [1] (EC50) was put at 927 nM. Besides, the selectivity ratio in data set [2] worked out at 24. For the same compound, the CC50 in data set [3] was found to be 23000 nM.

The compound `COc1cc(-c2ccc(C#N)cc2)ccc1C(NC1CC1)c1ccnc(Nc2ccc(C#N)cc2)n1` (centres undefined) gave a 50% effective concentration (EC50) in data set [1] of 72 nM. The selectivity ratio in data set [2] was determined as 1680. This compound came in with a cytotoxic concentration (CC50) in data set [3] of 123000 nM.

`N#Cc1ccc(Nc2nccc(C(NC3CC3)c3ccc(-c4ccc(C#N)cc4)cc3OC(F)(F)F)n2)cc1` (centres undefined) yielded an EC50 in data set [1] of 589 nM. In addition, in data set [2], the selectivity ratio stood at 125. Further, the cytotoxic concentration (CC50) in data set [3] is 73000 nM.

On to `CCCNC(c1ccnc(Nc2ccc(C#N)cc2)n1)c1ccc(-c2ccc(C#N)cc2)cc1OC(F)(F)F` (centres undefined), for which, in data set [1], a half-maximal response (EC50) required 662 nM. For the same compound, the selectivity ratio in data set [2] came to 40. Moreover, the midpoint of cytotoxicity in data set [3], the CC50, lay at 27000 nM.

In turn, `CC(C)NC(c1ccnc(Nc2ccc(C#N)cc2)n1)c1ccc(-c2ccc(C#N)cc2)cc1C(F)(F)F` (centres undefined) displayed an EC50 in data set [1] of 1190 nM. For the same compound, in data set [2], the selectivity ratio amounted to 25. The compound further showed a CC50 in data set [3] of 29000 nM.

In data set [1], `CC(C)NC(c1ccnc(Nc2ccc(C#N)cc2)n1)c1ccc(-c2ccc(C#N)cc2)cc1F` (centres undefined) returned an EC50 of 649 nM. Further, the selectivity ratio in data set [2] was determined as 70. The compound also had a CC50 in data set [3] of 45000 nM.

As to `COc1cc(-c2ccc(C#N)cc2)ccc1C(NC(C)C)c1ccnc(Nc2ccc(C#N)cc2)n1` (centres undefined), the 50% effective concentration (EC50) in data set [1] was 211 nM. The selectivity ratio in data set [2] is 94. Moreover, in data set [3], the half-maximal cytotoxic concentration (CC50) was 20000 nM.

In turn, `N#Cc1ccc(Nc2nccc(C(NC3CC3)c3ccc(-c4ccc(C#N)cc4)cc3C(F)(F)F)n2)cc1` (centres undefined) yielded an EC50 in data set [1] of 294 nM. For the same compound, the selectivity ratio in data set [2] worked out at 250. In data set [3], this compound yielded a half-maximal cytotoxic concentration (CC50) of 75000 nM.

On to `Cc1ccnc2c1NC(=O)c1cccnc1N2C1CC1` [NEVIRAPINE], for which the EC50 in data set [6] was 2060 nM; in data set [8] it was more than 15000 nM.

In data set [1], `CCCNC(c1ccnc(Nc2ccc(C#N)cc2)n1)c1ccc(-c2ccc(C#N)cc2)cc1C` (centres undefined) gave an EC50 of 146 nM. Further, in data set [2], the selectivity ratio is more than 1870. The compound further returned a cytotoxic concentration (CC50) in data set [3] of more than 273000 nM.

`CCCNC(c1ccnc(Nc2ccc(C#N)cc2)n1)c1ccc(-c2ccc(C#N)cc2)cc1OC` (centres undefined) registered an EC50 in data set [1] of 131 nM. For the same compound, the selectivity ratio in data set [2] is 110. For the same compound, the CC50 in data set [3] was found to be 14000 nM.

As to `CCCNC(c1ccnc(Nc2ccc(C#N)cc2)n1)c1ccc(-c2ccc(C#N)cc2)cc1Cl` (centres undefined), the half-maximal effective concentration (EC50) in data set [1] turned out to be 184 nM. For the same compound, the selectivity ratio in data set [2] is more than 1420. Further, in data set [3], the CC50 was more than 261000 nM.

With `N#Cc1ccc(Nc2nccc(C(NC3CC3)c3ccc(-c4ccc(C#N)cc4)cc3F)n2)cc1` (centres undefined), the EC50 in data set [1] came to 630 nM. Further, the selectivity ratio in data set [2] is more than 431. Also, the CC50 in data set [3] is more than 271000 nM.

As to `Cc1cc(-c2ccc(C#N)cc2)ccc1C(NC(C)C)c1ccnc(Nc2ccc(C#N)cc2)n1` (centres undefined), the half-maximal effective concentration (EC50) in data set [1] was determined as 166 nM. The selectivity ratio in data set [2] was 495. This compound showed a half-maximal cytotoxic concentration (CC50) in data set [3] of 82000 nM.

For the compound `N#Cc1ccc(Nc2nccc(C(NCCCCl)c3ccc(-c4ccc(C#N)cc4)cc3Cl)n2)cc1` (centres undefined), the EC50 in data set [1] was found to be 195 nM. In data set [2], the selectivity ratio is more than 1260. In data set [3], this compound came in with a half-maximal cytotoxic concentration (CC50) of more than 244000 nM.

In the case of `N#Cc1ccc(Nc2nccc(C(NCCO)c3ccc(-c4ccc(C#N)cc4)cc3Cl)n2)cc1` (centres undefined), the EC50 in data set [1] came out at 92 nM. Besides, the selectivity ratio in data set [2] turned out to be 238. This compound also displayed a half-maximal cytotoxic concentration (CC50) in data set [3] of 22000 nM.

In data set [1], `CCNC(c1ccnc(Nc2ccc(C#N)cc2)n1)c1ccc(-c2ccc(C#N)cc2)cc1OC` (centres undefined) had an EC50 of 326 nM. In data set [2], the selectivity ratio was 60. Moreover, it took 20000 nM to reach half-maximal cytotoxicity in data set [3] (CC50).

`CCNC(c1ccnc(Nc2ccc(C#N)cc2)n1)c1ccc(-c2ccc(C#N)cc2)cc1C(F)(F)F` (centres undefined) returned an EC50 in data set [1] of 153 nM. Moreover, the selectivity ratio in data set [2] was 146. The CC50 in data set [3] is 22000 nM.

In data set [1], `Cc1cc(-c2ccc(C#N)cc2)ccc1C(NC1CC1)c1ccnc(Nc2ccc(C#N)cc2)n1` (centres undefined) yielded a concentration for a half-maximal effect (EC50) of 156 nM. In data set [2], the selectivity ratio is more than 1760. The compound further displayed a half-maximal cytotoxic concentration (CC50) in data set [3] of more than 274000 nM.
